# “And” between values parts separate entries of the source, which are not always exact repeats. Equal entries are not always repeated.
# What was measured:
# U2OS = assay: Multiplex assay against U2OS; assay type: toxicity, cell-based; conditions: human
# In short: (§1)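 Imaging took place on a CQ1 microscope at 37°C and 5% CO2 once compound had been added to live cells stained at seeding with Hoechst33342, BioTracker Green Microtubule Cytoskeleton Dye, MitoTracker Red and Annexin V Alexa Fluor 680. CellPathfinder machine-learning gating classed cells as Hoechst high-intensity objects or normal cells, classed normal cells as having healthy, pyknosed or fragmented nuclei, and classed pyknosed cells as mitotic or apoptotic. Tubulin, mitochondrial-mass and membrane-permeability phenotypes are per cents of the healthy-nucleus cells.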
# Fibroblast = assay: Multiplex assay against human fibroblast; assay type: toxicity, cell-based; in short: as §1
# [1] = 24 h, 1 µM, compound concentration 1 uM
# [2] = 24 h, 10 µM, compound concentration 10 uM
# [3] = 48 h, 1 µM, compound concentration 1 uM
# [4] = 48 h, 10 µM, compound concentration 10 uM
# [5] = 12 h, 1 µM, compound concentration 1 uM
# [6] = 12 h, 10 µM, compound concentration 10 uM
smiles,measurement,setting,value
COc1cc(C(=O)N2CC[C@@H](O)[C@@H](N)C2)cc2nc(-c3cc4ccccc4n3CC3CC3)n(C)c12.Cl,Total Cell Count,U2OS; [1],243 and 109
same,Population Apoptotic (%),U2OS; [2],84% and 71%
same,Population Fragmented Nuclei (%),U2OS; [2],25% and 26%
same,Population Healthy Nuclei (%),U2OS; [2],35% and 48%
same,Population Hoechst High Intensity Objects (%),U2OS; [2],4%
same,Population Membrane Permeable-Phenotype (%),U2OS; [2],57% and 50%
same,Population Mitochondria Different-Phenotype (%),U2OS; [2],88% and 85%
same,Population Mitotic Cells (%),U2OS; [2],15% and 28%
same,Population Normal (%),U2OS; [2],95%
same,Population Pyknosed Nuclei (%),U2OS; [2],38% and 25%
same,Population Tubulin-Different-Phenotype (%),U2OS; [2],78% and 90%
same,Total Cell Count,U2OS; [2],222 and 133
same,Population Apoptotic (%),U2OS; [3],82% and 76%
same,Population Fragmented Nuclei (%),U2OS; [3],23%
same,Population Healthy Nuclei (%),U2OS; [3],61%
same,Population Hoechst High Intensity Objects (%),U2OS; [3],2%
same,Population Membrane Permeable-Phenotype (%),U2OS; [3],9% and 17%
same,Population Mitochondria Different-Phenotype (%),U2OS; [3],5% and 11%
same,Population Mitotic Cells (%),U2OS; [3],17% and 23%
same,Population Normal (%),U2OS; [3],97%
same,Population Pyknosed Nuclei (%),U2OS; [3],15% and 14%
same,Population Tubulin-Different-Phenotype (%),U2OS; [3],5% and 12%
same,Total Cell Count,U2OS; [3],304 and 149
same,Population Apoptotic (%),U2OS; [4],88% and 92%
same,Population Fragmented Nuclei (%),U2OS; [4],29% and 30%
same,Population Healthy Nuclei (%),U2OS; [4],35%
same,Population Hoechst High Intensity Objects (%),U2OS; [4],12% and 6%
same,Population Membrane Permeable-Phenotype (%),U2OS; [4],47%
same,Population Mitochondria Different-Phenotype (%),U2OS; [4],65% and 84%
same,Population Mitotic Cells (%),U2OS; [4],11% and 7%
same,Population Normal (%),U2OS; [4],87% and 93%
same,Population Pyknosed Nuclei (%),U2OS; [4],35% and 34%
same,Population Tubulin-Different-Phenotype (%),U2OS; [4],62% and 75%
same,Total Cell Count,U2OS; [4],232 and 131
same,Population Apoptotic (%),Fibroblast; [5],21% and 48%
same,Population Fragmented Nuclei (%),Fibroblast; [5],25% and 24%
same,Population Healthy Nuclei (%),Fibroblast; [5],62% and 44%
same,Population Hoechst High Intensity Objects (%),Fibroblast; [5],2% and 3%
same,Population Membrane Permeable-Phenotype (%),Fibroblast; [5],0% and 10%
same,Population Mitochondria Different-Phenotype (%),Fibroblast; [5],4% and 14%
same,Population Mitotic Cells (%),Fibroblast; [5],78% and 51%
same,Population Normal (%),Fibroblast; [5],97% and 96%
same,Population Pyknosed Nuclei (%),Fibroblast; [5],12% and 31%
same,Population Tubulin-Different-Phenotype (%),Fibroblast; [5],55% and 69%
same,Total Cell Count,Fibroblast; [5],160 and 130
same,Population Apoptotic (%),Fibroblast; [6],60% and 48%
same,Population Fragmented Nuclei (%),Fibroblast; [6],22% and 30%
same,Population Healthy Nuclei (%),Fibroblast; [6],57% and 44%
same,Population Hoechst High Intensity Objects (%),Fibroblast; [6],6% and 10%
same,Population Membrane Permeable-Phenotype (%),Fibroblast; [6],0% and 2%
same,Population Mitochondria Different-Phenotype (%),Fibroblast; [6],34% and 25%
same,Population Mitotic Cells (%),Fibroblast; [6],40% and 51%
same,Population Normal (%),Fibroblast; [6],93% and 89%
same,Population Pyknosed Nuclei (%),Fibroblast; [6],19% and 25%
same,Population Tubulin-Different-Phenotype (%),Fibroblast; [6],97% and 92%
same,Total Cell Count,Fibroblast; [6],271 and 179
same,Population Apoptotic (%),Fibroblast; [1],55% and 60%
same,Population Fragmented Nuclei (%),Fibroblast; [1],24% and 31%
same,Population Healthy Nuclei (%),Fibroblast; [1],62% and 36%
same,Population Hoechst High Intensity Objects (%),Fibroblast; [1],3% and 4%
same,Population Membrane Permeable-Phenotype (%),Fibroblast; [1],0% and 4%
same,Population Mitotic Cells (%),Fibroblast; [1],45% and 39%
same,Population Normal (%),Fibroblast; [1],96% and 95%
same,Population Pyknosed Nuclei (%),Fibroblast; [1],13% and 31%
same,Population Tubulin-Different-Phenotype (%),Fibroblast; [1],51% and 79%
same,Total Cell Count,Fibroblast; [1],158 and 125
same,Population Apoptotic (%),Fibroblast; [2],73% and 62%
same,Population Fragmented Nuclei (%),Fibroblast; [2],15% and 27%
same,Population Healthy Nuclei (%),Fibroblast; [2],68% and 54%
same,Population Hoechst High Intensity Objects (%),Fibroblast; [2],7% and 5%
same,Population Membrane Permeable-Phenotype (%),Fibroblast; [2],0% and 3%
same,Population Mitochondria Different-Phenotype (%),Fibroblast; [2],55% and 41%
same,Population Mitotic Cells (%),Fibroblast; [2],26% and 37%
same,Population Normal (%),Fibroblast; [2],92% and 94%
same,Population Pyknosed Nuclei (%),Fibroblast; [2],16% and 17%
same,Population Tubulin-Different-Phenotype (%),Fibroblast; [2],94% and 92%
same,Total Cell Count,Fibroblast; [2],274 and 174
same,Population Apoptotic (%),Fibroblast; [3],80% and 64%
same,Population Fragmented Nuclei (%),Fibroblast; [3],22% and 38%
same,Population Healthy Nuclei (%),Fibroblast; [3],67% and 41%
same,Population Hoechst High Intensity Objects (%),Fibroblast; [3],6% and 1%
same,Population Membrane Permeable-Phenotype (%),Fibroblast; [3],0% and 3%
same,Population Mitochondria Different-Phenotype (%),Fibroblast; [3],8% and 16%
same,Population Mitotic Cells (%),Fibroblast; [3],20% and 35%
same,Population Normal (%),Fibroblast; [3],93% and 98%
same,Population Pyknosed Nuclei (%),Fibroblast; [3],10% and 20%
same,Population Tubulin-Different-Phenotype (%),Fibroblast; [3],44% and 80%
same,Total Cell Count,Fibroblast; [3],161 and 153
same,Population Apoptotic (%),Fibroblast; [4],86%
same,Population Fragmented Nuclei (%),Fibroblast; [4],20% and 32%
same,Population Healthy Nuclei (%),Fibroblast; [4],64% and 55%
same,Population Hoechst High Intensity Objects (%),Fibroblast; [4],8% and 4%
same,Population Membrane Permeable-Phenotype (%),Fibroblast; [4],0%
same,Population Mitochondria Different-Phenotype (%),Fibroblast; [4],62% and 36%
same,Population Mitotic Cells (%),Fibroblast; [4],13%
same,Population Normal (%),Fibroblast; [4],91% and 95%
same,Population Pyknosed Nuclei (%),Fibroblast; [4],15% and 11%
same,Population Tubulin-Different-Phenotype (%),Fibroblast; [4],94%
same,Total Cell Count,Fibroblast; [4],256 and 193

# Source: ChEMBL document CHEMBL5724801, “EUbOPEN Chemogenomics Library - Multiplex” (2024)
